Laboratory results: ChEMBL document CHEMBL2390954, “Discovery of a synthetic Aminopeptidase N inhibitor LB-4b as a potential anticancer agent” (Bioorg Med Chem Lett, 2013)
Activity calls are given as the source filed them. The rule behind the calls is not given here.

Assays:
[1] = system: Aorta; assay: Antiangiogenic activity against Sprague-Dawley rat aortic rings assessed as inhibition of new microvessel growth at 100 ug/ml after 6 days; assay type: functional, tissue-based
Outline: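 Rat aortic rings embedded on Matrigel; microvessel outgrowth from the ring scored and expressed as inhibition rate versus control; mean with SD from three independent experiments.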

[2] = target: T1, Aminopeptidase N (Sus scrofa, UniProt P15145); assay: Inhibition of pig kidney APN using L-Leu-p-nitroanilide as substrate incubated for 5 mins prior to substrate addition measured after 30 mins by UV-Vis spectrophotometry
T1 sequence (P15145 whole entry): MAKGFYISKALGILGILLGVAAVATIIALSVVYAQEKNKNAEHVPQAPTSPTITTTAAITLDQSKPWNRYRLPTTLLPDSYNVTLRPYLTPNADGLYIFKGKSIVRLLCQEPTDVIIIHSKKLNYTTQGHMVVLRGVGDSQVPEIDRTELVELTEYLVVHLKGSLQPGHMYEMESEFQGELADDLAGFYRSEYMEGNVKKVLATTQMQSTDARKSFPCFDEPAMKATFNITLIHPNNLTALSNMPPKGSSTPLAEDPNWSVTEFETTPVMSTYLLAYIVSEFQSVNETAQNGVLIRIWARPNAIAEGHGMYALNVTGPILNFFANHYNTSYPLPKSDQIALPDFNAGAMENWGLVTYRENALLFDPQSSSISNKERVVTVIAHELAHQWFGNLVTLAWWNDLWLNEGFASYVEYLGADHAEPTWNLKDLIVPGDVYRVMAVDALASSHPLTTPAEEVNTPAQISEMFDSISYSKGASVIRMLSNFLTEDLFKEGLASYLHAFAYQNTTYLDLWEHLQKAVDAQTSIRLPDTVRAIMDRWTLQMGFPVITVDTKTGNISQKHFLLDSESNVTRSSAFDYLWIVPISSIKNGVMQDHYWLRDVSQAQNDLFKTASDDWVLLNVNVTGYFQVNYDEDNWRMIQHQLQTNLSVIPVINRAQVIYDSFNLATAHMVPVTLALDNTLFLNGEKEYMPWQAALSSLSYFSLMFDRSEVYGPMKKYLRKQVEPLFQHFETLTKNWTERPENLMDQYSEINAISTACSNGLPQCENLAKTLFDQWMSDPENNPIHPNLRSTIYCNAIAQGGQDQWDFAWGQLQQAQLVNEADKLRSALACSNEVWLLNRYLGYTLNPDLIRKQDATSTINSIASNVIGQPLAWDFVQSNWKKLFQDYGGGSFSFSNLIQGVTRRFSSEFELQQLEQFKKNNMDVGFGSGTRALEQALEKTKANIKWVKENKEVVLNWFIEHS

[3] = system: HUVEC; assay: Acute cytotoxicity against HUVEC at 100 ug/ml after 8 hrs by microscopic analysis; assay type: cell-based; details: human
Outline: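 Acute cytotoxicity judged by microscopic inspection of treated samples during the assay period on Matrigel.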

[4] = target: T2, Aminopeptidase N (Homo sapiens, UniProt P15144); assay: Inhibition of APN in human ES-2 cells using L-Leu-p-nitroanilide as substrate incubated for 5 mins prior to substrate addition measured after 1 hr by UV-Vis spectrophotometry; assay type: cell-based
T2 sequence (P15144 whole entry): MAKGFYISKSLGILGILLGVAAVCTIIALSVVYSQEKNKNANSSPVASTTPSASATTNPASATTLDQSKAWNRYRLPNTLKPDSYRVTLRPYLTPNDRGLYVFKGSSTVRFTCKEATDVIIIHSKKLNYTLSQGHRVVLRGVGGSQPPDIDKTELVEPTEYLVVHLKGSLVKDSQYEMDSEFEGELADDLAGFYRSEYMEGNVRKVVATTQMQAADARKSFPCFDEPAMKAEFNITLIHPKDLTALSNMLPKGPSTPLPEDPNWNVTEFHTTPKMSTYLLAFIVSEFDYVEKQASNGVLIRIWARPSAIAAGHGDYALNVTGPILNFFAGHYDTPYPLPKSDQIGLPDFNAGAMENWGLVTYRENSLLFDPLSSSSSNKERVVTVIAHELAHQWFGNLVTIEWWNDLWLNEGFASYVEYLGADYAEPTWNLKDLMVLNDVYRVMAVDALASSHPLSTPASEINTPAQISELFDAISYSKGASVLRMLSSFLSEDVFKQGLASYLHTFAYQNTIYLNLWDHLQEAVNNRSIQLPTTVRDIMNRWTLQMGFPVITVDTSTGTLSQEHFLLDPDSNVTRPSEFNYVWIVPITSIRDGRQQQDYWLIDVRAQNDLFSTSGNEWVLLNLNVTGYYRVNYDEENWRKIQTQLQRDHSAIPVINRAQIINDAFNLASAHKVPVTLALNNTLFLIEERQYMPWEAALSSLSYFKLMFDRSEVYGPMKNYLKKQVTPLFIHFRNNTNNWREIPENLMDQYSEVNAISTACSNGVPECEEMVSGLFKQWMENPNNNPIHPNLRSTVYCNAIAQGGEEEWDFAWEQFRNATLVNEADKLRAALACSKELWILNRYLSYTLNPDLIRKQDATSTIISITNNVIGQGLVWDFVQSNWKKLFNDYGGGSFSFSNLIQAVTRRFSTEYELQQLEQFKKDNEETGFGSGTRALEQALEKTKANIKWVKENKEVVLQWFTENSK

[5] = system: HUVEC; assay: Antiangiogenic activity in HUVEC assessed as inhibition of tube formation at 100 ug/ml after 8 hrs by microscopic analysis; assay type: functional, cell-based; details: Homo sapiens
Outline: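 HUVECs plated on Matrigel to form capillary tube-like structures; tubular structure formation scored as inhibition rate versus untreated control; mean with SD from three independent experiments.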

[6] = target: 72 kDa type IV collagenase (Homo sapiens, UniProt P08253); assay: Inhibition of recombinant MMP2 (unknown origin) using […] as substrate incubated for 5 mins prior to substrate addition measured after 60 mins by UV-Vis spectrophotometry
Chain of 72 kDa type IV collagenase (P08253 whole entry): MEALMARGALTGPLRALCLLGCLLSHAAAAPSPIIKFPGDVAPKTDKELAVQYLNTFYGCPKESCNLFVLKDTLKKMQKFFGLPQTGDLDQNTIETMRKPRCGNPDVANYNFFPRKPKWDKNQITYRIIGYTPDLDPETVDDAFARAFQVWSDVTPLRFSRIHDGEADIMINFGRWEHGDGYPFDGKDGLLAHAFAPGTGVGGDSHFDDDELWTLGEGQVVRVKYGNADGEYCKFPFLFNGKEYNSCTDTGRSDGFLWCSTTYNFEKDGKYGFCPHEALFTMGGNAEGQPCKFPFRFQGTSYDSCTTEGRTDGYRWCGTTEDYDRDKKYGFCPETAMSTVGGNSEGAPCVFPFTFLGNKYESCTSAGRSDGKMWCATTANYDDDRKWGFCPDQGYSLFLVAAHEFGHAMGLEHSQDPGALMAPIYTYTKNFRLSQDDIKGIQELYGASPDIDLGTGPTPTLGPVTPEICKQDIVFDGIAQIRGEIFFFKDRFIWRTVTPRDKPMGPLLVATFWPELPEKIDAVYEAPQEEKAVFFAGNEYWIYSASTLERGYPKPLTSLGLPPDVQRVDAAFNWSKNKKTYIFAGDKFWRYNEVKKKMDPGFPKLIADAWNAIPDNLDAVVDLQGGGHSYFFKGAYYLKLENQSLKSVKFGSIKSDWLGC

[7] = system: ES2; assay: Antiinvasive activity against human ES2 cells in matrigel-coated transwell chamber after 8 hrs by Crystal violet staining-based microscopy; assay type: functional, cell-based
Outline: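 Invasion assessed in Matrigel-coated Transwell chambers; ES-2 cells allowed to invade the Matrigel and reach the other side of the membrane over 8 h; graded doses tested.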

[8] = Cytotoxicity against human ES2 cells after 24 hrs by MTT assay; assay type: functional; details: ES-2, 24 h
[9] = target: T2, Aminopeptidase N; assay: Ratio of betastatin IC50 to compound IC50 for APN in human ES-2 cells; assay type: cell-based
[10] = system: ES2; assay: Antimigratory activity against human ES2 cells in transwell chamber at 100 ug/ml after 3 hrs by Crystal violet staining-based microscopy; assay type: functional, cell-based
Outline: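 ES-2 cells placed in Transwell chambers with 8 µm micropore membranes, no Matrigel coating; cells crossing the membrane counted as migration rate relative to control; mean with SD from three independent experiments.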

Row | IC50 [2] | IC50 [4] | IC50 [6] | Ratio IC50 [9] | Compound | Activity [1] | Activity [3] | Activity [5] | Activity [7] | GI50 [8] | Activity [10]
1 | 0.85 µM | 3 µM | > 500 µM | 10 | CC(C)C[C@H](NC(=O)NCc1ccccc1)C(=O)NO | Active | Non-toxic | Active | Dose-dependent effect | > 1000 µM | inactive
2 |  |  |  |  | CC(C)C[C@H](NC(=O)[C@@H](O)[C@H](N)Cc1ccccc1)C(=O)O [UBENIMEX] | Active | Non-toxic | Active | Dose-dependent effect | 350 µM | inactive
